Activity calls are given as the source filed them. The rule behind the calls is not given here.
How the values were obtained:
Rattus norvegicus [1] = species on record: Rattus norvegicus; experiment: Inhibitory activity to inhibit Inophore-induced arachidonic acid metabolism (inhibition of LTB4 formation) in rat; Inactive = no significant inhibition at a concentration of 100 uM; format: functional, organism-based
Summary of the method: (§1)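 Rat peritoneal macrophages adhered 90 min at 37 °C, labeled with [14C]arachidonic acid 90 min, washed. Compound 30 min at 37 °C, then A23187 0.5 µM for 20 min. LTB4 and PGE2 in medium by radioimmunoassay.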

[2] = Inhibitory activity to inhibit Inophore-induced arachidonic acid metabolism (inhibition of PGE-2 formation) in rat; format: functional; summary of the method: as §1
Rattus norvegicus [3] = species on record: Rattus norvegicus; experiment: Inhibitory activity to inhibit Inophore-induced arachidonic acid metabolism (inhibition of LTB4 formation) in rat; format: functional, organism-based; summary of the method: as §1
Cavia porcellus [4] = experiment: Inhibition of leukotriene D4 induced bronchoconstriction in anesthetized guinea pigs after intravenous administration; format: functional; settings: read-out: ID50 (the source's name)
Summary of the method: (§2)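 Male Hartley guinea pigs, 400–600 g, urethane 2 g/kg ip, jugular cannula, propranolol 0.1 mg/kg iv 5 min before challenge, succinylcholine 1.2 mg/kg iv, ventilated. Vehicle or drug iv 30 s before LTD4 25 µg/kg iv; tracheal pressure change.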

Cavia porcellus [5] = species on record: Cavia porcellus; experiment: Activity against histamine induced bronchoconstriction in guinea pig, no significant inhibition at concentration of 1% by aerosol; NA means inactive; format: functional, organism-based
Cavia porcellus [6] = experiment: In vivo guinea pig bronchoconstriction against leukotriene E4 when administered a compound dose(mg/kg) intravenously; format: functional; settings: Lung, iv, read-out: ID50 (the source's name)
[7] = biological target: T1, Cysteinyl leukotriene receptor 1 (Cavia porcellus) (UniProt Q2NNR5); experiment: Inhibitory activity of compound to block binding of [3H]leukotriene D4 to Cysteinyl L-Cysteinyl leukotriene D4 receptor sites in homogenized guinea pig lung at 10 uM
T1 sequence (whole entry): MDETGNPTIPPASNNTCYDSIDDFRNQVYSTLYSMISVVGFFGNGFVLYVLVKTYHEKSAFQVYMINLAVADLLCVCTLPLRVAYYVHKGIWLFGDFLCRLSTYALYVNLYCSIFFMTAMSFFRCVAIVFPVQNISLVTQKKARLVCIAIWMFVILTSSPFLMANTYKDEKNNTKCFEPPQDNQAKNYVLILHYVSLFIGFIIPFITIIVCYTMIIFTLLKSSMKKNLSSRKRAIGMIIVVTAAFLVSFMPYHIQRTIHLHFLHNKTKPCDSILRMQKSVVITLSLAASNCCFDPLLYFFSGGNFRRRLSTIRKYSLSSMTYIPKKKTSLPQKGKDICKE
Summary of the method: (§3)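 Lung from male Hartley guinea pigs (400–500 g), homogenized in sucrose/Tris pH 7.5 with protease inhibitors; 30000g membrane pellet in 10 mM PIPES pH 7.5, 50 mM NaCl. Binding: Tyrode, 0.1% BSA, 1 mM glycine, 1 mM cysteine, 3.5 nM [3H]LTD4, 100–200 µg protein, 20 °C, 30 min; glass-fiber filtration. Nonspecific with 10^-6 M LTD4. Triplicate screen at 10 µM; IC50 by linear regression.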

Cavia porcellus [8] = experiment: Inhibition of leukotriene D4 induced bronchoconstriction in anesthetized guinea pigs after intravenous administration at a dose of 10 mg/kg; format: functional; summary of the method: as §2
[9] = biological target: Dual specificity calcium/calmodulin-dependent 3',5'-cyclic nucleotide phosphodiesterase 1A (Bos taurus, UniProt P14100); experiment: Inhibition of bovine heart Phosphodiesterase 1A
Cavia porcellus [10] = experiment: In vivo guinea pig bronchoconstriction against leukotriene C4 when administered a compound dose (mg/kg) intravenously; format: functional; settings: Lung, iv, read-out: ID50 (the source's name)
Cavia porcellus [11] = experiment: (§4) Duration of action of leukotriene E4 as time for inhibition to decrease to 40%, compound was administered at a dose of 10 mg/kg; format: functional
Summary of the method: (§5)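 Intravenous guinea pig bronchoconstriction with LTE4 challenge; drug 10 mg/kg iv. Duration taken as time for inhibition to fall to 40%.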

Cavia porcellus [12] = experiment: Time taken for inhibition of antigen induced bronchoconstriction in guinea pig to decrease to 40%, compound was administered at a concentration of 1%, for 5 min by aerosol; format: functional
Summary of the method: (§6)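 Aerosol guinea pig bronchoconstriction with antigen challenge; drug given as 1% nebulized solution for 5 min. Duration taken as time for inhibition to fall to 40%.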

Cavia porcellus [13] = experiment: (§7) Duration of action of leukotriene D4 as time for inhibition to decrease to 40%, compound was administered at a dose of 10 mg/kg; format: functional
Summary of the method: (§8)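 Intravenous guinea pig bronchoconstriction with LTD4 challenge; drug 10 mg/kg iv. Duration taken as time for inhibition to fall to 40%.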

Cavia porcellus [14] = experiment: (§9) Inhibition of leukotriene D4 induced bronchoconstriction in anesthetized guinea pigs after aerosol administration as 1% solution; format: functional
Summary of the method: (§10)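 Guinea pigs given propranolol 0.1 mg/kg iv 5 min before 5-min ultrasonic nebulizer exposure to aqueous, NaOH-neutralized drug (% w/v) or distilled water, breathing spontaneously. LTD4 50 µg/kg iv 30 s after exposure; tracheal pressure change.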

Cavia porcellus [15] = species on record: Cavia porcellus; experiment: In vitro activity to inhibit SRS-A induced contraction of guinea pig ileum
[16] = biological target: T2, Cysteinyl leukotriene receptor 1 (Cavia porcellus, UniProt Q2NNR5); experiment: Inhibitory activity of compound to block binding of [3H]leukotriene D4 to Cysteinyl leukotriene D4 receptor sites in homogenized guinea pig lung; summary of the method: as §3
T2 sequence (Q2NNR5 whole entry): T1 sequence (whole entry)

Cavia porcellus [17] = experiment: Duration of action of leukotriene D4 as time for inhibition to decrease to 40%, compound was administered at a concentration 1%, for 5 min by aerosol; format: functional
Summary of the method: (§11)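 Aerosol guinea pig bronchoconstriction with LTD4 challenge; drug given as 1% nebulized solution for 5 min. Duration taken as time for inhibition to fall to 40%.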

Cavia porcellus [18] = species on record: Cavia porcellus; experiment: Inhibitory activity to inhibit antigen induced bronchoconstriction in guinea pig; format: functional
Cavia porcellus [19] = experiment: Activity against platelet activating factor in guinea pig, no significant inhibition when compound dose (10 mg/kg) given intravenously; NA means inactive; format: functional, organism-based
Cavia porcellus [20] = experiment: In vivo guinea pig bronchoconstriction against leukotriene D4 when administered a compound dose (mg/kg) intravenously; format: functional; settings: Lung, iv, read-out: ID50 (the source's name); summary of the method: as §2
Cavia porcellus [21] = species on record: Cavia porcellus; experiment: Activity against platelet activating factor in guinea pig, no significant inhibition at concentration of 1% by aerosol; NA means inactive; format: functional, organism-based
Cavia porcellus [22] = species on record: Cavia porcellus; experiment: In vitro activity to inhibit leukotriene D4 induced contraction of guinea pig trachea; format: functional; settings: read-out: pA2 (converted)
Summary of the method: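 Guinea pig tracheal smooth muscle contracted by LTD4; pA2 and Schild slope reported.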

Cavia porcellus [23] = experiment: as §9; format: functional, organism-based; summary of the method: as §10
Cavia porcellus [24] = experiment: (§12) Duration of action of leukotriene E4 as time for inhibition to decrease to 40%, compound administered at a concentration of 1%,for 5 min by aerosol; format: functional
Summary of the method: (§13)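 Aerosol guinea pig bronchoconstriction with LTE4 challenge; drug given as 1% nebulized solution for 5 min. Duration taken as time for inhibition to fall to 40%.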

Cavia porcellus [25] = experiment: Activity against histamine induced bronchoconstriction in guinea pig, no significant inhibition when compound dose (10 mg/kg) given intravenously; NA means inactive; format: functional, organism-based
Cavia porcellus [26] = experiment: In vivo guinea pig bronchoconstriction against leukotriene C4 when administered at a concentration of 1%, by aerosol; NS means no significant inhibition.; format: functional, organism-based; settings: Lung
Cavia porcellus [27] = experiment: In vivo guinea pig bronchoconstriction against leukotriene B4 (when administered at a concentration of 1%, by aerosol); Not active; settings: Lung
Cavia porcellus [28] = experiment: Duration of action of leukotriene D4 as time for inhibition to decrease to 40%, when compound was administered at a concentration of 1%, for 5 min by aerosol; format: ADME, organism-based; settings: guinea pig, in vivo, inhaled_or_intranasal; summary of the method: as §11
Cavia porcellus [29] = experiment: Activity against platelet activating factor in guinea pig, no significant inhibition when compound dose (10 mg/kg) given intravenously; Not active.; format: functional, organism-based
Cavia porcellus [30] = experiment: Inhibitory activity to inhibit arachidonic acid induced bronchoconstriction (when administered at a concentration of 1%, by aerosol); Not active; format: functional, organism-based
Cavia porcellus [31] = experiment: Time taken for inhibition of antigen induced bronchoconstriction in guinea pig to decrease to 40%, compound administered at a concentration of 1%, for 5 min by aerosol; format: organism-based; settings: in vivo, inhaled_or_intranasal; summary of the method: as §6
Cavia porcellus [32] = experiment: Activity against platelet activating factor in guinea pig (when administered at a concentration of 1%, by aerosol); Not active; format: functional, organism-based
Cavia porcellus [33] = experiment: Activity against histamine induced bronchoconstriction in guinea pig (when administered at a concentration of 1%, by aerosol); Not active; format: functional, organism-based
Cavia porcellus [34] = experiment: Activity against histamine induced bronchoconstriction in guinea pig, no significant inhibition when compound dose (10 mg/kg) given intravenously; Not active.; format: functional, organism-based
Cavia porcellus [35] = experiment: as §4; format: ADME, organism-based; design: dose 10 mg/kg; settings: guinea pig, in vivo; summary of the method: as §5
Cavia porcellus [36] = experiment: as §7; format: ADME, organism-based; design: dose 10 mg/kg; settings: guinea pig, in vivo; summary of the method: as §8
Cavia porcellus [37] = experiment: as §12; format: ADME, organism-based; settings: guinea pig, in vivo, inhaled_or_intranasal; summary of the method: as §13
[38] = biological target: T2, Cysteinyl leukotriene receptor 1; experiment: In vitro activity to inhibit binding of [3H]- leukotriene D4 to receptor sites in guinea pig lung membrane; format: cell membranes; summary of the method: as §3
Cavia porcellus [39] = species on record: Cavia porcellus; experiment: In vitro activity to inhibit SRS-A induced contraction of guinea pig ileum; remark: listed apart in the source
Cavia porcellus [40] = experiment: Inhibition of leukotriene E4 induced bronchoconstriction in anesthetized guinea pigs after aerosol administration as 1% solution; format: functional
Cavia porcellus [41] = experiment: Inhibition of leukotriene E4 induced bronchoconstriction in anesthetized guinea pigs after intravenous administration at a dose of 10 mg/kg; format: functional
[42] = test system: Cysteinyl leukotriene receptor (Cavia porcellus); experiment: Inhibitory activity to block binding of [3H]leukotriene D4 to LTD4 receptor sites in homogenized guinea pig lung at 10 uM
Cavia porcellus [43] = experiment: Inhibition of leukotriene D4 induced bronchoconstriction in anesthetized guinea pigs after intravenous administration at a dose of 1 mg/kg; format: functional

Chain of Dual specificity calcium/calmodulin-dependent 3',5'-cyclic nucleotide phosphodiesterase 1A (P14100 whole entry): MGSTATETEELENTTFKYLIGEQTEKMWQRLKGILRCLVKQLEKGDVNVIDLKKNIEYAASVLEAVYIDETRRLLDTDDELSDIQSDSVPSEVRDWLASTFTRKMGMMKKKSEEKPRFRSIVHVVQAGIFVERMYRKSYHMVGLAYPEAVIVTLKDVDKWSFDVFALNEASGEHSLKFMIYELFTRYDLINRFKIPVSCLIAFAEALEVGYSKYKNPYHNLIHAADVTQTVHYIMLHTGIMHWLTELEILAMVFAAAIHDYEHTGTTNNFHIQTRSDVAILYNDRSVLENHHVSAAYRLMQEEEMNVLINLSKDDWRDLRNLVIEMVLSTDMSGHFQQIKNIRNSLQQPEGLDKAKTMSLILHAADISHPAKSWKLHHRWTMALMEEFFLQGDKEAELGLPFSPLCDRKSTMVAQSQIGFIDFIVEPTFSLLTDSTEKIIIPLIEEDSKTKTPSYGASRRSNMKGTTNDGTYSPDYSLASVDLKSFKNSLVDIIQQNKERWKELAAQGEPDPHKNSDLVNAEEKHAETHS

## O=C(O)c1ccc(OCCn2ccnc2)cc1 [DAZOXIBEN]
Rattus norvegicus [1]
  IC50: Not Active
[2]
  IC50: 10 µM

## CCCc1c(OCCCCCOc2cc3c(cc2C(C)=O)CCC(C(=O)O)O3)ccc(C(C)=O)c1O (stereo not drawn) [ABLUKAST]
Rattus norvegicus [3]
  IC50: 4 µM
Cavia porcellus [4]
  ED50: 5 mg/kg
Cavia porcellus [5]
  inhibition: inactive
Cavia porcellus [6]
  ED50: 1 mg/kg
[7]
  inhibition: 70%
Cavia porcellus [8]
  inhibition in vivo at 10 mg/kg: 93%
[9]
  IC50: 36 µM
Cavia porcellus [10]
  ED50: 3 mg/kg
Cavia porcellus [11]
  Duration: 40 min
Cavia porcellus [12]
  Duration: 250 min
Cavia porcellus [13]
  Duration: 40 min
Cavia porcellus [14]
  Inhibition: 89%
Cavia porcellus [15]
  IC50: 0.06 µM
[16]
  IC50: 4 µM
Cavia porcellus [17]
  Duration: 150 min
Cavia porcellus [18]
  Inhibition: 0.027%
Cavia porcellus [19]
  inhibition: inactive
Cavia porcellus [20]
  ED50: 5 mg/kg
[2]
  IC50: 7 µM
Cavia porcellus [21]
  inhibition: inactive
Cavia porcellus [22]
  Kb: 0.251 µM
Cavia porcellus [23]
  IC50: 0.007 % conc
Cavia porcellus [24]
  Duration: 90 min
Cavia porcellus [25]
  inhibition: inactive

## CCCc1c(OCC(O)COc2ccc3c(=O)cc(C(=O)O)oc3c2CCC)ccc(C(C)=O)c1O (stereo not drawn) [FPL-55712]
Cavia porcellus [26]
  inhibition: inactive
Cavia porcellus [4]
  ED50: 2 mg/kg
Cavia porcellus [27]
  inhibition: inactive
Cavia porcellus [6]
  ED50: 1 mg/kg
Cavia porcellus [8]
  inhibition in vivo at 10 mg/kg: 92%
[9]
  IC50: 40 µM
Cavia porcellus [10]
  ED50: 6 mg/kg
Cavia porcellus [28]
  Duration: 60 min
Cavia porcellus [29]
  inhibition: inactive
Cavia porcellus [30]
  inhibition: inactive
Cavia porcellus [31]
  Duration: 270 min
Cavia porcellus [14]
  Inhibition: 64%
Cavia porcellus [15]
  IC50: 0.05 µM
Cavia porcellus [32]
  inhibition: inactive
Cavia porcellus [33]
  inhibition: inactive
Cavia porcellus [34]
  inhibition: inactive
Cavia porcellus [35]
  Duration: 6 min
Cavia porcellus [36]
  Duration: 6 min
Cavia porcellus [20]
  ED50: 2 mg/kg
Cavia porcellus [22]
  Kb: 1 µM
Cavia porcellus [23]
  IC50: 0.5 % conc
Cavia porcellus [37]
  Duration: 50 min

## CCCc1c(OCCCCCOc2cc3c(cc2C(C)=O)CC[C@@H](C(=O)O)O3)ccc(C(C)=O)c1O
Cavia porcellus [10]
  ED50: 4 mg/kg
[38]
  IC50: 5 µM
Cavia porcellus [20]
  ED50: 3 mg/kg
Cavia porcellus [39]
  IC50: 0.06 µM
Cavia porcellus [22]
  Kb: 0.631 µM

## CCCc1c(OCCCOc2c(C)c(C)c3c(c2C)CCC(C)(C(=O)O)O3)ccc(C(C)=O)c1O (stereo not drawn)
Cavia porcellus [40]
  Inhibition: 53%
Cavia porcellus [41]
  inhibition in vivo at 10 mg/kg: 99%
[42]
  inhibition: 88%

## CCCc1c(OCCCCCOc2cc3c(cc2C(C)=O)CCC(c2nnn[nH]2)O3)ccc(C(C)=O)c1O (stereo not drawn)
[42]
  inhibition: 60%
Cavia porcellus [43]
  inhibition in vivo at 1 mg/kg: 0%
